These results are taken from ChEMBL document CHEMBL3272139, “2,5-Bis(3,4-dimethoxybenzyl)cyclopentylamine, a peripheral dopamine blocking agent” (J Med Chem, 1978).

For data set [1], the system named is Mus musculus. Description: Reduction in apomorphine-induced sterotypic climbing in Swiss-Webster mouse at 0.1 mg/kg, ip administered 30 mins prior to apomorphine-challenge measured after 5 mins. In kind it is functional, organism-based. More on the design: dose 0.1 mg/kg. In a few lines: (§1)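 Male Swiss–Webster mice (20–30 g) were dosed ip in 0.9% saline. Thirty minutes later they received apomorphine HCl, 1 mg/kg sc. Each mouse was placed in a wire-mesh cage and scored for vertical climbing after about 5 min of exploration, with two scores per animal averaged. Groups had 10 mice, compared with saline controls by two-tailed Student's t test.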

The species named for data set [2] is Canis familiaris. The data set can be described thus: Cardiovascular activity in pentobarbital-anesthesized, morphine-premedicated, atropinized, right femoral artery and vein-cannulated mongrel dog assessed as vasodepression. In kind it is ADME, organism-based, Canis lupus familiaris. The following applies: in vivo. In a few lines: (§2)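 Mongrel dogs atropinized (1 mg/kg) and checked for autonomic responsiveness with norepinephrine and N-isopropylnorepinephrine (0.1–0.2 µg/kg each). Drugs were given iv via an indwelling venous catheter in 2 mL 0.9% saline. Blood pressure and heart rate were recorded via an arterial catheter. Threshold dose was read from a linear plot of % fall in mean pressure against log dose.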

The species named for data set [3] is Canis familiaris. Description: Cardiovascular activity in pentobarbital-anesthesized, morphine-premedicated, atropinized, right femoral artery and vein-cannulated mongrel dog assessed as decrease in systolic pressure. The following applies: in vivo. In kind it is ADME, organism-based, Canis lupus familiaris. In a few lines:
as §2

For data set [4], the species on record is Canis familiaris. The data set can be described thus: Cardiovascular activity in pentobarbital-anesthesized, morphine-premedicated, atropinized, right femoral artery and vein-cannulated mongrel dog assessed as decrease in diastolic pressure. The format is ADME, organism-based, Canis lupus familiaris. The following applies: in vivo. The method, boiled down:
as §2

Data set [5] concerns Canis familiaris. The data set can be described thus: Cardiovascular activity in pentobarbital-anesthesized, morphine-premedicated, atropinized, right femoral artery and vein-cannulated mongrel dog assessed as decrease in mean blood pressure at 2.4 umol/kg relative to control. In kind it is ADME, organism-based, Canis lupus familiaris. Also on record: scale not given: the % may be the effect or the level left. The following applies: in vivo. In a few lines: as §2

The subject of data set [6] is Canis familiaris. Description: Cardiovascular activity in pentobarbital-anesthesized, morphine-premedicated, atropinized, right femoral artery and vein-cannulated mongrel dog assessed as time required for decrease in mean blood pressure at 2.4 umol/kg. The format is ADME, organism-based, Canis lupus familiaris. The following applies: in vivo. The method, boiled down:
as §2

Data set [7] has as its system Canis familiaris. Description: Cardiovascular activity in pentobarbital-anesthesized, morphine-premedicated, atropinized, right femoral artery and vein-cannulated mongrel dog at 95 to 120 umol/kg. The format is ADME, organism-based, Canis lupus familiaris. The following applies: in vivo.
In data set [8] the test system is Canis familiaris. Description: Cardiovascular activity in pentobarbital-anesthesized, morphine-premedicated, atropinized, right femoral artery and vein-cannulated mongrel dog at 95 to 120 umol/kg in presence of haloperidol. The format is ADME, organism-based, Canis lupus familiaris. The following applies: in vivo.
Data set [9] deals with Canis familiaris. The data set can be described thus: Cardiovascular activity in pentobarbital-anesthesized, morphine-premedicated, atropinized, right femoral artery and vein-cannulated mongrel dog at 95 to 120 umol/kg in presence of metoclopramide. The following applies: in vivo. In kind it is ADME, organism-based, Canis lupus familiaris.
The test system of data set [10] is Canis familiaris. The data set can be described thus: Cardiovascular activity in pentobarbital-anesthesized, morphine-premedicated, atropinized, right femoral artery and vein-cannulated mongrel dog at 95 to 120 umol/kg in presence of propranolol. The format is ADME, organism-based, Canis lupus familiaris. The following applies: in vivo.
The subject of data set [11] is Canis familiaris. Description: Inhibition of norepinephrine-induced chronotropic effects in pentobarbital-anesthesized, morphine-premedicated, atropinized, right femoral artery and vein-cannulated mongrel dog up to 71 umol/kg. The format is functional, organism-based. The following applies: Canis lupus familiaris.
The test system of data set [12] is Canis familiaris. Description: Inhibition of norepinephrine-induced inotropic effects in pentobarbital-anesthesized, morphine-premedicated, atropinized, right femoral artery and vein-cannulated mongrel dog up to 71 umol/kg. In kind it is functional, organism-based. The following applies: Canis lupus familiaris.
In data set [13] the test system is Canis familiaris. Description: Inhibition of norepinephrine-induced blood pressure effects in pentobarbital-anesthesized, morphine-premedicated, atropinized, right femoral artery and vein-cannulated mongrel dog up to 71 umol/kg. In kind it is functional, organism-based. The following applies: Canis lupus familiaris.
For data set [14], the system named is Canis familiaris. Description: Inhibition of N-isopropylnorepinephrine-induced chronotropic effects in pentobarbital-anesthesized, morphine-premedicated, atropinized, right femoral artery and vein-cannulated mongrel dog up to 71 umol/kg. In kind it is functional, organism-based. The following applies: Canis lupus familiaris.
The subject of data set [15] is Canis familiaris. Description: Inhibition of N-isopropylnorepinephrine-induced inotropic effects in pentobarbital-anesthesized, morphine-premedicated, atropinized, right femoral artery and vein-cannulated mongrel dog up to 71 umol/kg. In kind it is functional, organism-based. The following applies: Canis lupus familiaris.
Data set [16] concerns Canis familiaris. The data set can be described thus: Inhibition of N-isopropylnorepinephrine-induced blood pressure effects in pentobarbital-anesthesized, morphine-premedicated, atropinized, right femoral artery and vein-cannulated mongrel dog up to 71 umol/kg. The format is functional, organism-based. The following applies: Canis lupus familiaris.
Data set [17] is filed under the species Canis familiaris. Description: Cardiovascular activity in pentobarbital-anesthesized, morphine-premedicated, atropinized, right femoral artery and vein-cannulated mongrel dog assessed as threshold dose required for decrease in mean blood pressure. The format is ADME, organism-based, Canis lupus familiaris. The following applies: in vivo. The method, boiled down: as §2

Data set [18] is filed under the species Canis familiaris. The data set can be described thus: Reduction in dopamine-induced depressor response in pentobarbital-anesthesized, morphine-premedicated, atropinized, right femoral artery and vein-cannulated mongrel dog. In kind it is functional, organism-based. The following applies: Canis lupus familiaris. The method, boiled down: (§3)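 Atropinized mongrel dogs pretreated with phenoxybenzamine, 5 mg/kg, to remove the dopamine pressor action. Depressor response was evoked with dopamine, 3 µg/kg iv. Test drug was given iv in 2 mL saline. ED50 was taken from a linear plot of log dose vs % antagonism of the dopamine depressor effect.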

The species named for data set [19] is Canis familiaris. Description: Reduction in dopamine-induced depressor response in pentobarbital-anesthesized, morphine-premedicated, atropinized, right femoral artery and vein-cannulated mongrel dog assessed as threshold dose required for reduction. The format is functional, Canis lupus familiaris.
Data set [20] has as its system Canis familiaris. Description: Reduction in dopamine-induced depressor response in pentobarbital-anesthesized, morphine-premedicated, atropinized, right femoral artery and vein-cannulated mongrel dog at 12 to 17 umol/kg in presence of alpha-adrenergic blocker phenoxybenzamine. The following applies: Canis lupus familiaris. The format is functional, organism-based. In a few lines:
as §3

Data set [21] is filed under the species Canis familiaris. Description: Reduction in dopamine-induced depressor response in pentobarbital-anesthesized, morphine-premedicated, atropinized, right femoral artery and vein-cannulated mongrel dog in presence of alpha-adrenergic blocker phenoxybenzamine. In kind it is functional. The following applies: Canis lupus familiaris. In a few lines:
as §3

Data set [22] has as its system Canis familiaris. The data set can be described thus: Reduction in dopamine-induced depressor response in pentobarbital-anesthesized, morphine-premedicated, atropinized, right femoral artery and vein-cannulated mongrel dog assessed as half life of drug action at 6 ug/kg. The format is functional, organism-based. The following applies: Canis lupus familiaris. The method, boiled down:
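Single atropinized dog given 6 µg/kg test drug iv. Residual blockade was measured every 5 min against a 5 µg/kg dopamine challenge. Half-life came from a linear plot of log residual blockade vs time.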

Data set [23] relates to Mus musculus. The data set can be described thus: Potentiation of apomorphine-induced sterotypic climbing in Swiss-Webster mouse at 42.5 to 59.4 umol/kg, ip administered 30 mins prior to apomorphine-challenge measured after 5 mins. In kind it is functional, organism-based. The following applies: 47.5 to 59.4 umol/kg, in the assay text read “47.5 to 59.4 umol/kg” for “42.5 to 59.4 umol/kg”. The method, boiled down: as §1

The test system of data set [24] is Mus musculus. Description: Potentiation of apomorphine-induced sterotypic climbing in ip dosed Swiss-Webster mouse administered for 7 days. The format is functional.

The source made the active and inactive calls.

A word on the ED50: it is the dose that gives a 50% effect, or the effect in half of the subjects.

Turning to `O=C(CCCN1CCC(O)(c2ccc(Cl)cc2)CC1)c1ccc(F)cc1`, in the data set on Mus musculus [1], the outcome was Active.

Regarding `COc1ccc(CC2CCC(Cc3ccc(OC)c(OC)c3)C2N)cc1OC.Cl` (centres undefined), the Activity result in the data set listed under Canis familiaris [2] is reported as “Toxic”; in the data set filed under Canis familiaris [3], “Dose-dependent effect”; in the data set filed under Canis familiaris [4], “Dose-dependent effect”; with Canis familiaris [5], 10%; with Canis familiaris [7], “Toxic”; with Canis familiaris [8], “Toxic”. For the same compound, the Activity result was “Toxic” with Canis familiaris [9]; “Toxic” in the data set with Canis familiaris [10]; 1.2 µmol/kg in the data set filed under Canis familiaris [17]; “Dose-dependent effect” in the data set filed under Canis familiaris [18]; 0.7 µmol/kg in the data set filed under Canis familiaris [19]; 5.94 µmol/kg in the data set on Mus musculus [24]. Also, the Time in the data set on Canis familiaris [6] is recorded as under 1 min. Moreover, the inhibition result in the data set with Canis familiaris [11], with Canis familiaris [12], in the data set with Canis familiaris [13], with Canis familiaris [14], in the data set on Canis familiaris [15] and in the data set on Canis familiaris [16] was “inactive” in each case. Moreover, the outcome with Canis familiaris [20] and with Mus musculus [23] was Active. Besides, the median effective dose (ED50) in the data set filed under Canis familiaris [21] stood at 4 µmol/kg. For the same compound, the T1/2 in the data set with Canis familiaris [22] is 18 min.
